Converted amounts (≈) assume the structure as drawn. The source made the active and inactive calls. No cut-off for these calls is given here.
Experiments:
Format in all cases: functional
[1] = test system: Staphylococcus epidermidis; test: Antibacterial activity against Staphylococcus epidermidis assessed as growth inhibition at 37 degC after overnight incubation by agar well diffusion method
[2] = test system: Proteus mirabilis; test: Antibacterial activity against Proteus mirabilis assessed as diameter of growth inhibition zone at 2 mg/ml at 37 degC after 24 hrs by agar well diffusion method; conditions: for zone of inhibition at 2000 µg/mL: read-out: DIZ
[3] = test system: Staphylococcus epidermidis; test: Antibacterial activity against Staphylococcus epidermidis assessed as diameter of growth inhibition zone at 2 mg/ml at 37 degC after 24 hrs by agar well diffusion method; conditions: read-out: DIZ
[4] = test system: Staphylococcus aureus; test: Antibacterial activity against Staphylococcus aureus assessed as diameter of growth inhibition zone at 2 mg/ml at 37 degC after 24 hrs by agar well diffusion method; conditions: read-out: DIZ
[5] = test system: Bacillus subtilis; test: Antibacterial activity against Bacillus subtilis assessed as diameter of growth inhibition zone at 2 mg/ml at 37 degC after 24 hrs by agar well diffusion method; conditions: for zone of inhibition at 2000 µg/mL: read-out: DIZ
[6] = test system: Pseudomonas aeruginosa; test: Antibacterial activity against Pseudomonas aeruginosa assessed as diameter of growth inhibition zone at 2 mg/ml at 37 degC after 24 hrs by agar well diffusion method; conditions: for zone of inhibition at 2000 µg/mL: read-out: DIZ
[7] = test system: Klebsiella aerogenes; test: Antibacterial activity against Klebsiella aerogenes assessed as diameter of growth inhibition zone at 2 mg/ml at 37 degC after 24 hrs by agar well diffusion method; conditions: for zone of inhibition at 2000 µg/mL: read-out: DIZ
[8] = test system: Staphylococcus aureus; test: Antibacterial activity against Staphylococcus aureus assessed as growth inhibition at 37 degC after overnight incubation by agar well diffusion method
[9] = test system: Escherichia coli; test: Antibacterial activity against Escherichia coli assessed as diameter of growth inhibition zone at 2 mg/ml at 37 degC after 24 hrs by agar well diffusion method; conditions: for zone of inhibition at 2000 µg/mL: read-out: DIZ
[10] = test system: Pseudomonas aeruginosa; test: Antibacterial activity against Pseudomonas aeruginosa assessed as growth inhibition at 37 degC after overnight incubation by agar well diffusion method
[11] = test system: Bacillus subtilis; test: Antibacterial activity against Bacillus subtilis assessed as growth inhibition at 37 degC after overnight incubation by agar well diffusion method
[12] = test system: Proteus mirabilis; test: Antibacterial activity against Proteus mirabilis assessed as growth inhibition at 37 degC after overnight incubation by agar well diffusion method
[13] = test system: Escherichia coli; test: Antibacterial activity against Escherichia coli assessed as growth inhibition at 37 degC after overnight incubation by agar well diffusion method
[14] = test system: Klebsiella aerogenes; test: Antibacterial activity against Klebsiella aerogenes assessed as growth inhibition at 37 degC after overnight incubation by agar well diffusion method
[15] = test system: Rattus norvegicus; test: Antiinflammatory activity in Wistar albino rat assessed as inhibition of carrageenan-induced paw edema at 50 mg/kg, po administered 30 mins prior to carrageenan challenge measured after 2 hrs by plethysmometer analysis
Method in brief: (§1)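 Male Wistar albino rats, 200-250 g, five per group, fasted from 12 h before and during the test. Compounds were given orally at 50 mg/kg 30 min before sub-plantar injection of 0.1 ml 1% carrageenan in 0.9% saline into the left hind paw. Tween 80 vehicle controls. Paw volume was read by plethysmometer up to the tibiotarsal mark at 0-4 h. Results are mean ± SEM and % inhibition, ANOVA and Dunnett's test.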

[16] = test system: Rattus norvegicus; test: Antiinflammatory activity in Wistar albino rat assessed as inhibition of carrageenan-induced paw edema at 50 mg/kg, po administered 30 mins prior to carrageenan challenge measured after 4 hrs by plethysmometer analysis; method in brief: as §1
[17] = test system: Rattus norvegicus; test: Antiinflammatory activity in Wistar albino rat assessed as inhibition of carrageenan-induced paw edema at 50 mg/kg, po administered 30 mins prior to carrageenan challenge measured after 3 hrs by plethysmometer analysis; method in brief: as §1
[18] = test system: Rattus norvegicus; test: Antiinflammatory activity in Wistar albino rat assessed as inhibition of carrageenan-induced paw edema at 50 mg/kg, po administered 30 mins prior to carrageenan challenge measured after 1 hr by plethysmometer analysis; method in brief: as §1

Row | Structure (SMILES) | MIC [1] | diameter of the inhibition zone (DIZ) [2] | zone of inhibition at 2000 µg/mL [3] | zone of inhibition at 2000 µg/mL [4] | diameter of the inhibition zone (DIZ) [6] | MIC [8] | zone of inhibition at 2000 µg/mL [2] | MIC [10] | MIC [11] | zone of inhibition at 2000 µg/mL [5] | MIC [12] | MIC [13] | MIC [14] | zone of inhibition at 2000 µg/mL [6] | zone of inhibition at 2000 µg/mL [7] | zone of inhibition at 2000 µg/mL [9] | inhibition in vivo at 50 mg/kg [15] | inhibition in vivo at 50 mg/kg [16] | inhibition in vivo at 50 mg/kg [17] | inhibition in vivo at 50 mg/kg [18] | also measured
1 | O=c1oc2ccc(Cl)cc2cc1-c1csc(N2N=C(c3ccc(F)cc3)C[C@@]2(O)C(F)(F)F)n1 | 64 µg/mL (≈ 126 µM) | inactive | 14 mm | 4.93 mm | inactive | 32 µg/mL (≈ 62.8 µM) | – | – | – | – | – | – | – | – | – | – | – | – | – | – | diameter of the inhibition zone (DIZ) [5]: inactive; diameter of the inhibition zone (DIZ) [7]: inactive; diameter of the inhibition zone (DIZ) [9]: inactive
2 | C=CC1=C(C(=O)O)N2C(=O)[C@@H](NC(=O)/C(=N\OCC(=O)O)c3csc(N)n3)[C@H]2SC1 [CEFIXIME] | 2 µg/mL (≈ 4.41 µM) | – | 22 mm | 3.9 mm | – | 2 µg/mL (≈ 4.41 µM) | 20 mm | 2 µg/mL (≈ 4.41 µM) | 2 µg/mL (≈ 4.41 µM) | 26 mm | 2 µg/mL (≈ 4.41 µM) | 2 µg/mL (≈ 4.41 µM) | 2 µg/mL (≈ 4.41 µM) | 10 mm | 15 mm | 14.1 mm | – | – | – | – | –
3 | O=c1oc2ccc(Br)cc2cc1-c1csc(N2N=C(c3ccc(F)cc3)C[C@@]2(O)C(F)(F)F)n1 | 64 µg/mL (≈ 115 µM) | inactive | 14 mm | 1.87 mm | inactive | 128 µg/mL (≈ 231 µM) | – | – | 512 µg/mL (≈ 924 µM) | 12.4 mm | – | 512 µg/mL (≈ 924 µM) | 256 µg/mL (≈ 462 µM) | – | 11 mm | 11 mm | – | – | – | – | –
4 | O=c1oc2ccc(Br)cc2cc1-c1csc(N2N=C(c3ccc(Br)cc3)C[C@@]2(O)C(F)(F)F)n1 | 512 µg/mL (≈ 832 µM) | inactive | 13.1 mm | 2.03 mm | inactive | 128 µg/mL (≈ 208 µM) | – | – | – | – | – | 256 µg/mL (≈ 416 µM) | 512 µg/mL (≈ 832 µM) | – | 10.5 mm | 10 mm | – | – | – | – | diameter of the inhibition zone (DIZ) [5]: inactive
5 | O=c1oc2ccc(Cl)cc2cc1-c1csc(N2N=C(C(F)(F)F)C[C@@]2(O)C(F)(F)F)n1 | – | – | – | – | – | – | – | – | – | – | – | – | – | – | – | – | 63.3% | 41.1% | 54.5% | 85.9% | –
6 | O=c1oc2ccc(Cl)cc2cc1-c1csc(N2N=C(c3ccc(Cl)cc3)C[C@@]2(O)C(F)(F)F)n1 | 512 µg/mL (≈ 973 µM) | inactive | 11.2 mm | 4.13 mm | inactive | 64 µg/mL (≈ 122 µM) | – | – | – | – | – | – | – | – | – | – | 62.5% | 31.5% | 42.1% | 73.2% | diameter of the inhibition zone (DIZ) [5]: inactive; diameter of the inhibition zone (DIZ) [7]: inactive; diameter of the inhibition zone (DIZ) [9]: inactive
7 | O=c1oc2ccccc2cc1-c1csc(N2N=C(c3ccc(Br)cc3)C[C@@]2(O)C(F)(F)F)n1 | – | – | – | – | – | – | – | – | – | – | – | – | – | – | – | – | 70.8% | 25.2% | 35.5% | 76.1% | –
8 | O=c1oc2ccc(Br)cc2cc1-c1csc(N2N=C(C(F)(F)F)C[C@@]2(O)C(F)(F)F)n1 | 16 µg/mL (≈ 30.3 µM) | – | 20.1 mm | 3.13 mm | – | 64 µg/mL (≈ 121 µM) | 17.2 mm | 128 µg/mL (≈ 242 µM) | 8 µg/mL (≈ 15.1 µM) | 25 mm | 16 µg/mL (≈ 30.3 µM) | 128 µg/mL (≈ 242 µM) | 512 µg/mL (≈ 969 µM) | 9.13 mm | 11 mm | 11.9 mm | – | – | – | – | –
9 | O=c1oc2ccccc2cc1-c1csc(N2N=C(c3ccc(F)cc3)C[C@@]2(O)C(F)(F)F)n1 | 64 µg/mL (≈ 135 µM) | – | 14 mm | 3.96 mm | – | 32 µg/mL (≈ 67.3 µM) | 17 mm | 32 µg/mL (≈ 67.3 µM) | 512 µg/mL (≈ 1080 µM) | 12 mm | 4 µg/mL (≈ 8.41 µM) | 2 µg/mL (≈ 4.21 µM) | 8 µg/mL (≈ 16.8 µM) | 7.87 mm | 12.1 mm | 13 mm | 56.7% | 18% | 22.3% | 74.7% | –
10 | O=c1oc2ccccc2cc1-c1csc(N2N=C(c3ccc(Cl)cc3)C[C@@]2(O)C(F)(F)F)n1 | 64 µg/mL (≈ 130 µM) | – | 15.1 mm | 4.5 mm | – | 16 µg/mL (≈ 32.5 µM) | 15.2 mm | 32 µg/mL (≈ 65.1 µM) | 512 µg/mL (≈ 1040 µM) | 15.7 mm | 4 µg/mL (≈ 8.13 µM) | 2 µg/mL (≈ 4.07 µM) | 8 µg/mL (≈ 16.3 µM) | 8.1 mm | 10.1 mm | 13.1 mm | 82.5% | 55.4% | 48% | 77.5% | –
11 | O=c1oc2ccc(Cl)cc2cc1-c1csc(N2N=C(c3ccc(Br)cc3)C[C@@]2(O)C(F)(F)F)n1 | 512 µg/mL (≈ 897 µM) | inactive | 11.2 mm | 2.07 mm | inactive | 64 µg/mL (≈ 112 µM) | – | – | – | – | – | – | – | – | – | – | – | – | – | – | diameter of the inhibition zone (DIZ) [5]: inactive; diameter of the inhibition zone (DIZ) [7]: inactive; diameter of the inhibition zone (DIZ) [9]: inactive
12 | O=c1oc2ccccc2cc1-c1csc(N2N=C(C(F)(F)F)C[C@@]2(O)C(F)(F)F)n1 | – | – | – | – | – | – | – | – | – | – | – | – | – | – | – | – | 79.2% | 37.9% | 64.8% | 83.1% | –
13 | O=c1oc2ccc(Br)cc2cc1-c1csc(N2N=C(c3ccc(Cl)cc3)C[C@@]2(O)C(F)(F)F)n1 | 512 µg/mL (≈ 897 µM) | – | 12.5 mm | 2 mm | – | 128 µg/mL (≈ 224 µM) | 15.1 mm | 128 µg/mL (≈ 224 µM) | 512 µg/mL (≈ 897 µM) | 10.3 mm | 16 µg/mL (≈ 28 µM) | – | 8 µg/mL (≈ 14 µM) | 8.1 mm | 13 mm | – | – | – | – | – | diameter of the inhibition zone (DIZ) [9]: inactive

From ChEMBL document CHEMBL2331091, “Synthesis and pharmacological evaluation of some novel 2-(5-hydroxy-5-trifluoromethyl-4,5-dihydropyrazol-1-yl)-4-(coumarin-3-yl)thiazoles” (2013)
